Source: PubChem (several laboratories)
STAT3 blocker = inhibitors of IL-6 induced STAT3 signaling; U3A cells, IL-6 STAT3-luciferase reporter, luminescence; host cell line lacks STAT1; inhibition, % at 5.5 µM; hit rate 0.89% among 190,000;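 active = inhibition above the mean inhibition across all screened compounds plus 3 SD, cut at about 44% in these data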;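 also: 0% = DMSO only wells and 100% = 100 µM nifuroxazide control wells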
STAT3 activator = STAT3 signaling activation | U3A cells, IL-6 STAT3-luciferase reporter, luminescence; 100% = signal with IL-6 EC80 alone | activation (% of control), % at 5.6 µM | hit rate 0.91% among 190,000;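 active = activation above the screen-wide mean of compound activation plus 3 SD, cut at about 130% in these data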;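 also: 0% = background luminescence of wells with medium and substrate only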
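Material: STAT3-luciferase reporter U3A cells. Controls: IL-6-treated wells, 100% activation. Read-out: % activation versus median of IL-6-stimulated wells. Probe or stimulus: IL-6 stimulus at 33 ng/mL final. Timing: compound 1 h, then IL-6 6 h at 37 °C. Signal: reporter luminescence signal.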
NF-kB expr up = NF-kB expression increase, human neuronal cells | NF-kB reporter expression; hits give high values | fold change at 12.5 µM | hit rate 1.6% among 190,000 | AID 1239; in the data active = fold change above about 3.3
APP 5'UTR act = APP 5'UTR luciferase reporter activation | activation, % at 2 µM | AID 1276 | SH-SY5Y APP 5'UTR luciferase reporter, luminescence; zero percent = DMSO vehicle wells | hit rate 1% among 190,000;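 active = activation above a set limit, based on mean plus 3 SD of controls, cut at about 140% in these data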
STAT1 activator = increases IFN-gamma driven STAT1 reporter signal; NIH 3T3 STAT1-luciferase reporter, luminescence; 100% = IFN-gamma alone, no compound; activation (% of control), % at 5.5 µM; hit rate 2.6% among 200,000;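 active = activation above the screen-wide mean activation plus 3 SD, cut at about 130% in these data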;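 also: raw ratio to IFN-gamma control signal so 100% means no change and 0% no light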
STAT1 inh = reduces IFN-gamma driven STAT1 reporter signal | NIH 3T3 STAT1-luciferase reporter, luminescence | inhibition, % at 5.5 µM | hit rate 0.35% among 200,000;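 active = inhibition above a set limit, the mean inhibition across all tested compounds plus 3 SD, cut at about 34% in these data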;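 also: 0% = IFN-gamma with DMSO and 100% = IFN-gamma with 300 µM nifuroxazide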
* hit, by the source's call; nt = no result shown. An excerpt weighted towards active compounds, which were near 5.1% of everything screened.

SMILES | STAT3 blocker | STAT3 activator | NF-kB expr up | APP 5'UTR act | STAT1 activator | STAT1 inh
CCCCOc1ccc(-c2cnc3ccccc3n2)cc1 | 42 | 64 | 3.6* | nt | 149* | -55
CC(C)NC(=O)c1cc(-c2ccco2)on1 | -1 | 103 | 1.5 | 35 | 117 | -18
Nc1nc2ccc(C(=O)Nc3ccccc3)cc2s1 | -61 | 156* | 2.6 | 88 | 148* | -52
CN(C)C(=S)c1ccc2ccccc2n1 | -5 | 107 | 0.71 | -5 | 95 | 6
Nc1nc(Nc2ccc(Cl)cc2)nc2ccccc12 | 62* | 50 | 6* | 115 | 78 | 24
Nc1ccc2nc(-c3ccccc3)sc2c1 | 64* | 46 | 2.1 | 108 | 61 | 42*
O=C(O)CCCN1C(=O)/C(=C\c2ccco2)SC1=S | 14 | 91 | 0.63 | 13 | 86 | 13
Cc1nnsc1NC(=O)OCc1ccc(Cl)cc1Cl | 27 | 86 | 0.96 | 10 | 97 | 3
O=C(CCSc1ccccc1)N1CCCC1 | 2 | 104 | 2.2 | 76 | 134* | -40
CCCCN1C=CC(=C2C(=O)c3ccccc3C2=O)C=C1 | 112* | 10 | 0.41 | -58 | 11 | 95*
N#C/C(=C/c1ccc(-c2cc(C(=O)O)cc(C(=O)O)c2)o1)c1nc2ccccc2s1 | 13 | 92 | 1.1 | -3 | 97 | 2
CC(=O)CSc1nnc(Cc2ccc3c(c2)OCO3)o1 | -9 | 109 | 1.7 | -34 | 116 | -18
C=CCNC(=O)COc1ccc(Br)cc1Cl | 12 | 94 | 2.3 | 39 | 132* | -35
Cc1[nH]c2ccc(C(=O)N3CCCCC3)cc2c1C | -8 | 109 | 4.2* | 140* | 145* | -51
O=C(O)CCC(=O)N1N=C(c2ccc(Br)cc2)CC1c1cccs1 (centres undefined) | 7 | 104 | 1 | 6 | 116 | -19
Cc1ccc(-n2nc3ccc(NC(=O)C(C)C)cc3n2)cc1 | 22 | 85 | 3.2 | 194* | 135* | -40
CN1CCN(C(=O)c2cccc(COc3cc(Cl)ccc3Cl)c2)CC1 | -17 | 116 | 1.4 | 60 | 113 | -17
Cc1nnc(SCCn2c(N3CCN(C)CC3)nc3c2c(=O)[nH]c(=O)n3C)s1 | 3 | 103 | 1.1 | -7 | 104 | -4
Cc1ccc(NS(=O)(=O)c2cc([N+](=O)[O-])ccc2NNC(=S)Nc2cccc(Cl)c2)c(C)c1 | 8 | 95 | 0.86 | 8 | 94 | 7
CC1=C(C(=O)OCc2ccccc2)C(c2cccs2)N2C(=O)CCSC2=N1 (centres undefined) | 6 | 102 | 1 | 13 | 90 | 8
O=C(Cc1csc(Nc2nc(=S)[nH]c3ccccc23)n1)NCc1ccccc1Cl | -23 | 126 | 1.1 | 0 | 103 | -3
CC(=O)OCc1nc2ccccc2s1 | -75 | 163* | 1.3 | 17 | 135* | -38
COc1cc(/C=N\n2nnnc2N)ccc1OCc1ccc(F)cc1 | 30 | 75 | 0.88 | 3 | 112 | -13
Cc1noc(/C=C/c2cccs2)c1S(=O)(=O)N1CCC(C(=O)NCCCN2CCCC(C)C2)CC1 (centres undefined) | 5 | 101 | nt | 10 | 107 | -7
Nc1ncccc1OCc1ccc(Br)cc1 | 19 | 91 | 3.1 | 67 | 141* | -47
SMILES | STAT3 blocker | STAT3 activator | NF-kB expr up | APP 5'UTR act | STAT1 activator | STAT1 inh
COc1cccc(-c2cc(C(F)(F)F)n3nc(N)nc3n2)c1 | 10 | 94 | 1.2 | -10 | 99 | 4
O=C(Nc1ccc2c(c1)OCCO2)c1cnc2ccccn2c1=O | 34 | 75 | nt | 41 | 154* | -63
Clc1ccc(-c2nnc(-c3ccc(Br)o3)o2)c(Cl)c1 | 19 | 86 | 3.1 | 43 | 139* | -42
COc1ccc(C(O)c2nc3ccccc3s2)cc1 (centres undefined) | 26 | 78 | 1.2 | -1 | 106 | -7
CCOC(=O)c1sc(Nc2ccccc2)nc1C | -11 | 110 | 2.4 | 68 | 120 | -32
COc1ccc(OC)c(N2C(=O)[C@@H]3C(c4ccccc4Cl)=NO[C@@H]3C2=O)c1 | -4 | 108 | 1.2 | 3 | 103 | -4
N#Cc1c(Cl)nsc1NC(=O)c1ccccc1 | 56* | 56 | 0.56 | -2 | 49 | 55*
COCCN=C1NN=C(c2cc(C)n(CC3CCCO3)c2C)CS1 (centres undefined) | 10 | 95 | 0.52 | 6 | 96 | 3
Cc1ccc(-n2ncc3ccccc3c2=O)cc1Cl | 16 | 91 | 4.9* | 97 | 148* | -53
CCOC(=O)c1noc(C)c1C(=O)Nc1nccs1 | -6 | 106 | 6* | 7 | 92 | 9
Cc1cc(N)n(-c2ccccc2)n1 | 2 | 100 | 1.2 | 2 | 102 | -2
C=CCNC(=S)NC(=O)c1oc2ccccc2c1C | -4 | 107 | 2 | 57 | 134* | -40
COCCOCCn1c(/C=C/c2ccccc2)nc2ccccc21 | 31 | 78 | 6* | 166* | 135* | -42
Cc1cc(N2CCCCC2)n2ncc(-c3ccccc3)c2n1 | 48* | 63 | 1.2 | 217* | 111 | -12
COc1ccc(C(CC(=O)Nc2nccs2)n2cccc2)cc1 (centres undefined) | -8 | 111 | 4.5* | 194* | 156* | -62
CCOC(=O)CC(=O)Nc1nc2ccccc2s1 | 3 | 104 | 1.3 | 0 | 114 | -15
CCCCS/C(N)=N/N=C/c1cc(C)ccc1O | 1 | 103 | 1.6 | 20 | 102 | -2
O=C(CCSc1ccccc1)NC1CCCCCC1 | -12 | 111 | 1.1 | -4 | 144* | -51
Cc1cc(Nc2ncc(Cl)cc2Cl)n(-c2ccccc2C)n1 | -11 | 111 | 1 | -4 | 95 | 5
COC(=O)CSc1nc2nc(C)c(Br)cc2[nH]1 | 0 | 105 | 1.5 | -18 | 105 | -5
CCC(=O)c1ccccc1OCCN1CCN(Cc2ccccc2)CC1 | 9 | 96 | 1.1 | 19 | 102 | -4
O=C(Nc1ncc(Cc2ccc(SC(F)F)cc2)s1)c1ccccc1 | 4 | 102 | 3.6* | -86 | 120 | -22
O=C(O)c1ccc(N=NNc2cccc([N+](=O)[O-])c2)cc1 | 1 | 101 | 4.1* | 83 | 143* | -48
Cn1cc2ccc(N)cc2n1 | 1 | 106 | 1.3 | -13 | 99 | -1
O=C1C(Nc2ccccc2)=C/C(=N/S(=O)(=O)c2cccs2)c2ccccc21 | -41 | 136* | 0.83 | 20 | 103 | -3
Cc1ccc(-c2nc3ccccc3c(C(=O)NCc3cccs3)c2C)cc1 | -54 | 143* | 0.61 | -9 | 87 | 14
COc1ccc(NC(=O)c2ccc(-c3ccc([N+](=O)[O-])cc3)o2)cc1 | 4 | 98 | 1.1 | 19 | 108 | -8
